Results published in PubChem BioAssay AID504768 (Southern Research Specialized Biocontainment Screening …, 2011).

Experiment: protection of E. coli UTI89 from K1F – UTI89 strain, C7 control, set 4, capsule biogenesis inhibitor project, confirmation (AID 504768)
Details: E. coli UTI89 K1F phage lysis inhibition, OD600; measured here: cytotoxicity CC50
In short: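 System: E. coli UTI89 K1 and kpsM mutant; Medium: LB, cultures diluted 1:100; Probe or stimulus: K1F phage, added after compound pre-incubation; Doses: DMSO at 1% final; Schedule: 1.25 h compound pre-incubation at 37 °C shaking, lysis read 3 h post-phage; Technique: OD600 absorbance; Repeats: four replicate wells per compound concentration.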

Structure (SMILES)	CC50 [µM]
O=C(Nc1nc2c(F)cc(F)cc2s1)c1ccccc1	30.9
O=C(Nc1nc2ccccc2s1)c1ccncc1	104
O=C(Nc1nc2c(F)cc(F)cc2s1)c1ccncc1	71.8
Cc1cc(C)c2nc(NC(=O)c3ccccn3)sc2c1	6.19
O=C(Nc1nc2ccccc2s1)c1cccnc1	129
O=C(Nc1nc2c(Cl)cc(Cl)cc2s1)c1ccccn1	3.55
O=C(Nc1nc2ccc(F)cc2s1)c1ccccn1	3.32
O=C(Nc1nc2c(F)cccc2s1)c1ccccn1	2.56
O=C(Nc1nc2c(F)cc(F)cc2s1)c1cccnc1	> 300
